ChEMBL document CHEMBL4219091, “Pharmacophore requirements for HIV-1 reverse transcriptase inhibitors that selectively "Freeze" the pre-translocated complex during the polymerization catalytic cycle” (Bioorg Med Chem, 2018)
Active and inactive are the calls of the source. The calls are words filed in the database; no cut-off is given here.

Tests used:
[1] = target: T1, Human immunodeficiency virus type 1 reverse transcriptase (Human immunodeficiency virus 1, UniProt Q72547); experiment: Inhibition of HIV1 reverse transcriptase p66/p51 polymerase using PPT57 DNA/Cy5-labeled PPT24 as template/primer preincubated for 10 mins followed by dNTP addition measured after 5 mins by bromophenol blue staining based phosphor imaging analysis
In short: (§1)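 Gel-based DNA synthesis: PPT57 DNA template (3-fold molar excess) heat-annealed to 50 nM 5'-Cy5-labeled PPT24 primer; 200 nM RT in 50 mM Tris-HCl pH 7.8, 50 mM NaCl, 6 mM MgCl2. Started with 0.5 mM each dNTP, 5 min, 12% denaturing gel.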

[2] = target: T1, Human immunodeficiency virus type 1 reverse transcriptase; experiment: Inhibition of HIV1 reverse transcriptase p66/p51
In short: as §1, with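 “MgCl2. Inhibitor titrated up to 250 µM (≤5% final DMSO), 10 min preincubation at 37 °C.” for “MgCl2.”, “gel. IC50 from variable-slope curve fit, ≥3 independent determinations.” for “gel.”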

[3] = target: Human immunodeficiency virus type 1 reverse transcriptase (Human immunodeficiency virus 1) (UniProt Q72547); experiment: (§2) Inhibition of HIV1 reverse transcriptase p66/p51 assessed as freezing of template-primer-enzyme complex at pretranslocated stage at 100 uM using 5'-radiolabeled PBS36c DNA/5'-TTCTGACTAAAAGGGTCTGAGGGAT-3 as template/primer preincubated for 10 mins followed by Fe2+ addition by site-specific foot printing assay
In short: (§3)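 Fe2+ chemical footprinting: 50 nM 5'-radiolabeled PBS36c DNA template annealed to 150 nM primer, incubated with 750 nM HIV-1 RT in 120 mM sodium cacodylate (pH 7), 20 mM NaCl, 6 mM MgCl2. Compound added at fixed or increasing concentrations, 10 min preincubation at 37 °C. Screening at fixed concentration, 10 µM or 100 µM depending on compound.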

[4] = target: T1, Human immunodeficiency virus type 1 reverse transcriptase; experiment: Inhibition of HIV1 reverse transcriptase p66/p51 RNase H preincubated for 10 mins followed by PBS-22dpol/radiolabeled PBS-14r8d addition measured after 5 mins
In short: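 Inhibitors titrated up to 250 µM (≤5% final DMSO), 10 min preincubation at 37 °C before reaction start.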

[5] = system: Human immunodeficiency virus 1; experiment: Ratio of IC50 for HIV1 reverse transcriptase p66/p51 polymerase E89K mutant to IC50 for HIV1 reverse transcriptase p66/p51 polymerase wild type
[6] = system: Human immunodeficiency virus 1; experiment: Ratio of IC50 for HIV1 reverse transcriptase p66/p51 polymerase K65R mutant to IC50 for HIV1 reverse transcriptase p66/p51 polymerase wild type
[7] = system: Human immunodeficiency virus 1; experiment: Ratio of IC50 for HIV1 reverse transcriptase p66/p51 polymerase M184V mutant to IC50 for HIV1 reverse transcriptase p66/p51 polymerase wild type
[8] = target: Human immunodeficiency virus type 1 reverse transcriptase (Human immunodeficiency virus 1) (UniProt Q72547); experiment: Ratio of IC50 for HIV1 reverse transcriptase p66/p51 RNase H to IC50 for HIV1 reverse transcriptase p66/p51 polymerase
[9] = target: Human immunodeficiency virus type 1 reverse transcriptase (Human immunodeficiency virus 1) (UniProt Q72547); experiment: Inhibition of HIV1 reverse transcriptase p66/p51 assessed as freezing of template-primer-enzyme complex at pretranslocated stage using 5'-radiolabeled PBS36c DNA/5'-TTCTGACTAAAAGGGTCTGAGGGAT-3 as template/primer preincubated for 10 mins followed by Fe2+ addition by site-specific foot printing assay; in short: as §3
[10] = target: Human immunodeficiency virus type 1 reverse transcriptase (Human immunodeficiency virus 1, UniProt Q72547, E89K); experiment: Inhibition of HIV1 reverse transcriptase p66/p51 polymerase E89K mutant using PPT57 DNA/Cy5-labeled PPT24 as template/primer preincubated for 10 mins followed by dNTP addition measured after 5 mins by bromophenol blue staining based phosphor imaging analysis
In short: (§4)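 Template/primer: Cy5-labelled PPT24 primer (50 nM) heat-annealed to a 3-fold molar excess of PPT57 DNA template. Incubated with 200 nM RT in 50 mM Tris-HCl pH 7.8, 50 mM NaCl, 6 mM MgCl2. Inhibitor titrated up to […], with at most 5% final DMSO. Pre-incubated 10 min at 37 °C. Started with 0.5 mM each dNTP, run 5 min, stopped with formamide dye. Products resolved on 12% denaturing PAGE and imaged. Normalized data fitted to a variable-slope log[inhibitor]–response curve to give IC50.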

[11] = target: Human immunodeficiency virus type 1 reverse transcriptase (Human immunodeficiency virus 1, UniProt Q72547, M184V); experiment: Inhibition of HIV1 reverse transcriptase p66/p51 polymerase M184V mutant using PPT57 DNA/Cy5-labeled PPT24 as template/primer preincubated for 10 mins followed by dNTP addition measured after 5 mins by bromophenol blue staining based phosphor imaging analysis; in short: as §4
[12] = target: Human immunodeficiency virus type 1 reverse transcriptase (Human immunodeficiency virus 1, UniProt Q72547, K65R); experiment: Inhibition of HIV1 reverse transcriptase p66/p51 polymerase K65R mutant using PPT57 DNA/Cy5-labeled PPT24 as template/primer preincubated for 10 mins followed by dNTP addition measured after 5 mins by bromophenol blue staining based phosphor imaging analysis; in short: as §4
[13] = target: Human immunodeficiency virus type 1 reverse transcriptase (Human immunodeficiency virus 1) (UniProt Q72547); experiment: as §2, with “[…]” for “pretranslocated”, “10” for “100”; in short: as §3

Row | Structure (SMILES) | IC50 [1] | other results
1 | O=C(O)c1nc(-c2cccs2)nc(O)c1O | 46 µM | 
2 | O=C(O)c1nc(Cc2ccc(Cl)cc2)nc(O)c1O | 97 µM | 
3 | Nc1ncnc2c1ncn2Cc1nc(O)c(O)c(C(=O)O)n1 | > 100 µM | 
4 | O=C(Nc1ccc(-c2cccc(NC(P(=O)(O)O)P(=O)(O)O)c2)cc1)C1CC1 |  | IC50 [2]: > 50 µM; Active/not active call for freezing the pre-translocated complex [3]: inactive; IC50 [4]: 0.8 µM
5 | Cc1ccc(-c2nc(O)c(O)c(C(=O)O)n2)cc1Br | 1.4 to 1.74 µM | Ratio IC50 [5]: 2.7; Ratio IC50 [6]: < 2; Ratio IC50 [7]: < 2; Ratio IC50 [8]: > 10; inhibition [9]: Dose-dependent effect; IC50 [4]: 23 µM; IC50 [10]: 4.63 µM; IC50 [11]: 2.79 µM; IC50 [12]: 1.13 µM
6 | O=C(O)c1nc(-c2ccccc2)nc(O)c1O | > 100 µM | 
7 | COC(=O)c1nc(-c2ccc(C)c(Br)c2)nc(O)c1O | > 100 µM | 
8 | Cc1cccc(-c2nc(O)c(O)c(C(=O)O)n2)c1 | 49 µM | 
9 | O=C(O)c1nc(CNc2ncnc3ncc(Br)cc23)nc(O)c1O | 49 µM | Active/not active call for freezing the pre-translocated complex [3]: inactive
10 | O=P(O)(O)C(Nc1cccc(Br)c1)P(=O)(O)O |  | Active/not active call for freezing the pre-translocated complex [3]: Active
11 | COc1ccc(-c2cc3c(NCc4nc(O)c(O)c(C(=O)O)n4)ncnc3nc2SC)cc1 | 62 µM | IC50 [4]: 2 µM
12 | O=C(O)c1nc(CNc2ncnc3ncccc23)nc(O)c1O | 65 µM | 
13 | Cn1c2ccccc2c2c1cc(C#N)c(=O)n2-c1ccc([N+](=O)[O-])cc1 |  | inhibition [13]: Active
14 | Nc1ncnc2c1ncn2CCc1nc(O)c(O)c(C(=O)O)n1 | 41 µM | 
15 | COc1ccc(-c2cnc3ncnc(NCc4nc(O)c(O)c(C(=O)O)n4)c3c2)cc1 | 25 µM | Active/not active call for freezing the pre-translocated complex [3]: inactive; IC50 [4]: 1.5 µM
16 | O=C(O)c1nc(-c2cccc(-c3ccc(F)c(F)c3)c2)nc(O)c1O | > 100 µM | 
17 | Cc1noc(C)c1-c1ccc(-c2nc(O)c(O)c(C(=O)O)n2)cc1 | > 100 µM | 
18 | CNC(=O)c1nc(-c2ccc(C)c(Br)c2)nc(O)c1O | > 100 µM | 
19 | CSc1nc2ncnc(NCc3nc(O)c(O)c(C(=O)O)n3)c2cc1Br | > 100 µM | 

Second part, led by results:

Row | IC50 [1] | Structure (SMILES) | other results
20 | 2.8 µM | O=C(O)c1nc(-c2ccc(Br)cc2)nc(O)c1O | 
21 | 6.3 µM | Cc1ccc(-c2nc(O)c(O)c(C(=O)O)n2)cc1 | 
22 | 20 µM | O=C(O)c1nc(-c2cc(C(F)(F)F)cc(C(F)(F)F)c2)nc(O)c1O | Active/not active call for freezing the pre-translocated complex [3]: inactive
23 | 18 µM | O=C(O)c1nc(-c2cccc(Cl)c2)nc(O)c1O | 
24 | 4.5 µM | O=C(O)c1nc(-c2ccc(Cl)cc2)[nH]c(=O)c1O | 
25 | 22 µM | CC(C)c1ccc(-c2nc(O)c(O)c(C(=O)O)n2)cc1 | 
26 | 1.6 µM | Cc1ccc(-c2nc(O)c(O)c(C(=O)O)n2)cc1Cl | Ratio IC50 [8]: > 10; inhibition [9]: Dose-dependent effect; IC50 [4]: 25 µM
27 | 14 µM | O=C(O)c1nc(-c2cccc(Br)c2)nc(O)c1O | Active/not active call for freezing the pre-translocated complex [3]: Active
